Measured values from ChEMBL document CHEMBL3352049, “Taxanes with high potency inducing tubulin assembly overcome tumoural cell resistances” (Bioorg Med Chem, 2014).
Active and inactive are the calls of the source. No cut-off for these calls is given here.

Legend:
A2780 [1] = assay: Cytotoxicity against human A2780 cells by MTT assay; type: functional, cell-based
[2] = Cytotoxicity against human A2780AD cells by MTT assay; type: functional, cell-based; details: A2780 ADR
[3] = Resistance ratio of IC50 for human A2780AD cells to IC50 for human A2780 cells; type: functional, A2780 ADR
MCF7 = assay: Cytotoxicity against human MCF7 cells by MTT assay; type: functional, cell-based
[4] = Cytotoxicity against human MCF7/R cells by MTT assay; type: functional, cell-based; details: MCF7R
HeLa [5] = assay: Cytotoxicity against human HeLa cells by MTT assay; type: functional, cell-based
How it was run: (§1)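 MTT assay run as a modified version of an earlier method. IC50 in nM is the mean ± SEM of three independent assays. Relative resistance is the IC50 in the resistant line (1A9 tubulin mutants, or βIII-transfected HeLa) divided by the IC50 in the parental line (1A9 or HeLa).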

HeLa [6] = assay: Cytotoxicity against human HeLa cells transfected with wild-type tubulin beta3 by MTT assay; type: functional, cell-based; how it was run: as §1
HeLa [7] = assay: Resistance ratio of IC50 for human HeLa cells transfected with wild-type tubulin beta3 to IC50 for human HeLa cells; type: functional
How it was run: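 Relative resistance is the IC50 in HeLa cells transfected with wild-type βIII-tubulin divided by the IC50 in parental HeLa cells. Each IC50 (nM) is the mean ± SEM of three independent assays.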

1A9 [8] = assay: Cytotoxicity against human 1A9 cells by MTT assay; type: functional, cell-based; how it was run: as §1
[9] = Cytotoxicity against human 1A9PTX10 cells by MTT assay; type: functional, cell-based; details: 1A9/ptx-10; how it was run: as §1
1A9 [10] = assay: Resistance ratio of IC50 for human 1A9PTX10 cells to IC50 for human 1A9 cells; type: functional
How it was run: (§2)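 Relative resistance is the IC50 in the 1A9 tubulin-mutant line divided by the IC50 in parental 1A9 ovarian carcinoma cells. Each IC50 (nM) is the mean ± SEM of three independent assays.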

[11] = Cytotoxicity against human 1A9PTX22 cells by MTT assay; type: functional, cell-based; details: 1A9/ptx-22; how it was run: as §1
[12] = Cytotoxicity against human 1A9/A8 cells by MTT assay; type: functional, cell-based; how it was run: as §1
1A9 [13] = assay: Resistance ratio of IC50 for human 1A9/A8 cells to IC50 for human 1A9 cells; type: functional
A549 [14] = assay: Effect on microtubule cytoskeleton in human A549 cells assessed as induction of micronuleated cells with short microtubules in cytoplasm at 60 to 120 nM after 24 hrs by immunofluorescence assay; type: cell-based
How it was run: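 A549 cells were grown overnight on coverslips, then given DMSO vehicle or ligand (60 or 120 nM) for 24 h. Cells were permeabilized with Triton X-100 and fixed in 3.7% formaldehyde. Microtubules were stained with DM1A α-tubulin antibody and DNA with Hoechst 33342. Preparations were viewed by epifluorescence microscopy.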

Tubulin (Bos taurus) = Tubulin (Bos taurus) (UniProt Q6B856+Q862L2+Q862F3); assay: Induction of calf brain tubulin polymerization assessed as tubulin concentration required to form microtubules by electron microscopy
How it was run: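 Critical tubulin concentration found by centrifugation and quantification of the polymer formed. Polymers adsorbed onto formvar/carbon-coated copper grids, stained with 1% uranyl acetate, and viewed by electron microscopy at 100 kV.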

microtubule (Bos taurus) [15] = assay: Binding affinity to microtubule (Bos taurus) after 30 mins at 26 degC by flutax-2 displacement method
microtubule (Bos taurus) [16] = assay: Binding affinity to microtubule (Bos taurus) after 30 mins at 30 degC by flutax-2 displacement method
microtubule (Bos taurus) [17] = assay: Binding affinity to microtubule (Bos taurus) after 30 mins at 35 degC by flutax-2 displacement method
microtubule (Bos taurus) [18] = assay: Binding affinity to microtubule (Bos taurus) after 30 mins at 40 degC by flutax-2 displacement method
1A9 [19] = assay: Resistance ratio of IC50 for human 1A9PTX22 cells to IC50 for human 1A9 cells; type: functional; how it was run: as §2
A2780 [20] = assay: Cell cycle arrest at G2/M phase in human A2780 cells at 30 nM after 20 hrs by flow cytometry; type: functional, cell-based
A2780 [21] = assay: Cell cycle arrest at G2/M phase in human A2780 cells at 60 nM after 20 hrs by flow cytometry; type: functional, cell-based
[22] = Cell cycle arrest at G2/M phase in human A2780AD cells at 30 nM after 20 hrs by flow cytometry; type: functional, cell-based; details: A2780 ADR
[23] = Cell cycle arrest at G2/M phase in human A2780AD cells at 60 nM after 20 hrs by flow cytometry; type: functional, cell-based; details: A2780 ADR
A549 [24] = assay: Cell cycle arrest at G2/M phase in human A549 cells at 30 nM after 20 hrs by flow cytometry; type: functional, cell-based
A549 [25] = assay: Cell cycle arrest at G2/M phase in human A549 cells at 60 nM after 20 hrs by flow cytometry; type: functional, cell-based
microtubule (Bos taurus) [26] = assay: Binding affinity to microtubule (Bos taurus) after 30 mins at 27 degC by flutax-2 displacement method
microtubule (Bos taurus) [27] = assay: Binding affinity to microtubule (Bos taurus) after 30 mins at 32 degC by flutax-2 displacement method
microtubule (Bos taurus) [28] = assay: Binding affinity to microtubule (Bos taurus) after 30 mins at 37 degC by flutax-2 displacement method
microtubule (Bos taurus) [29] = assay: Binding affinity to microtubule (Bos taurus) after 30 mins at 42 degC by flutax-2 displacement method
microtubule (Bos taurus) [30] = assay: Binding affinity to paclitaxel site of microtubule (Bos taurus) after 30 mins at 26 degC by epothilone B displacement method
microtubule (Bos taurus) [31] = assay: Binding affinity to paclitaxel site of microtubule (Bos taurus) after 30 mins at 30 degC by epothilone B displacement method
microtubule (Bos taurus) [32] = assay: Binding affinity to paclitaxel site of microtubule (Bos taurus) after 30 mins at 35 degC by epothilone B displacement method
microtubule (Bos taurus) [33] = assay: Binding affinity to paclitaxel site of microtubule (Bos taurus) after 30 mins at 40 degC by epothilone B displacement method
A549 [34] = assay: Effect on microtubule cytoskeleton in human A549 cells assessed as induction of MS bundles of microtubules near membrane and nucleus at 50 to 500 nM after 24 hrs by immunofluorescence assay; type: cell-based
How it was run: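 A549 cells grown overnight on 12 mm round coverslips, then exposed 24 h to DMSO vehicle or ligand at serial concentrations. Permeabilized with Triton X100, fixed in 3.7% formaldehyde. Microtubules stained with DM1A anti-α-tubulin monoclonal, DNA with Hoechst 33342. Viewed by epifluorescence microscopy and imaged with a cooled CCD camera.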

SMILES	IC50 (A2780 [1]) [nM]	IC50 [2] [nM]	Ratio IC50 [3]	IC50 [4] [nM]	IC50 (HeLa [5]) [nM]	IC50 (HeLa [6]) [nM]	Ratio IC50 (HeLa [7])	IC50 (1A9 [8]) [nM]	IC50 [9] [nM]	Ratio IC50 (1A9 [10])	IC50 [11] [nM]	IC50 [12] [nM]	Ratio IC50 (1A9 [13])	Activity (A549 [14])	Activity (Tubulin (Bos taurus)) [µM]	Kb (microtubule (Bos taurus) [15]) [×10⁷ /M]	Kb (microtubule (Bos taurus) [16]) [×10⁷ /M]	Kb (microtubule (Bos taurus) [17]) [×10⁷ /M]	Kb (microtubule (Bos taurus) [18]) [×10⁷ /M]	Ratio IC50 (1A9 [19])	also measured
CCC(=O)O[C@H]1C(=O)[C@@]2(C)[C@H]([C@H](OC(=O)c3cccc(N=[N+]=[N-])c3)[C@]3(O)C[C@H](OC(=O)[C@H](O)[C@@H](NC(=O)OC(C)(C)C)c4ccccc4)C(C)=C1C3(C)C)[C@]1(OC(C)=O)CO[C@@H]1C[C@@H]2O	7	9.1	1.3	153	9.2	16	1.7	3.1	2.4	0.4	12	3.8	1.2	Active	3.6	612	748	628	355		IC50 (MCF7): 1.9 nM
C/C=C(\C)C(=O)N[C@@H](c1ccccc1)[C@@H](O)C(=O)O[C@H]1C[C@@]2(O)[C@@H](OC(=O)c3cccc(N=[N+]=[N-])c3)[C@@H]3[C@]4(OC(C)=O)CO[C@@H]4C[C@H](OC(=O)CC)[C@@]3(C)C(=O)[C@H](O)C(=C1C)C2(C)C		14	5.2		3.2	10.2	3.2	2.3	11.6	5	1.9	2	0.9	Active	2.9	124	85	87	52	0.83	
CC(=O)O[C@@]12CO[C@@H]1C[C@H](O)[C@@]1(C)C(=O)[C@H](OC(=O)C3CC3)C3=C(C)[C@@H](OC(=O)[C@H](O)[C@H](C=C(C)C)NC(=O)OC(C)(C)C)C[C@@](O)([C@@H](OC(=O)c4ccccc4)[C@H]21)C3(C)C	5.2	10.9	2.1	2.1	2.1	11.2	5.3	5	10.8	2.2	7.9	12.2	2.4	Active	0.9	12	10	8	7	1.6	Activity (A2780 [20]): Active; Activity (A2780 [21]): Active; Activity [22]: Active; Activity [23]: Active; Activity (A549 [24]): Active; Activity (A549 [25]): Active; Kb (microtubule (Bos taurus) [26]): 11 ×10⁷ /M; Kb (microtubule (Bos taurus) [27]): 9 ×10⁷ /M; Kb (microtubule (Bos taurus) [28]): 7 ×10⁷ /M; Kb (microtubule (Bos taurus) [29]): 6 ×10⁷ /M
CC(=O)O[C@H]1C(=O)[C@@]2(C)[C@H]([C@H](OC(=O)c3ccccc3)[C@]3(O)C[C@H](OC(=O)[C@H](O)[C@H](CC(C)C)NC(=O)OC(C)(C)C)C(C)=C1C3(C)C)[C@]1(OC(C)=O)CO[C@@H]1C[C@@H]2O	3.7	29.1	7.9	2.8	4.4	11.2	2.5	2.4	1.75	0.7	4.95	11.5	4.7	Active	1.6	3	2.7	2.4	2.7	2	IC50 (MCF7): 0.35 nM; Activity (A2780 [20]): Active; Activity (A2780 [21]): Active; Activity [22]: Active; Activity [23]: Active; Activity (A549 [24]): Active; Activity (A549 [25]): Active; Kb (microtubule (Bos taurus) [26]): 2.8 ×10⁷ /M; Kb (microtubule (Bos taurus) [27]): 2.7 ×10⁷ /M; Kb (microtubule (Bos taurus) [28]): 2.3 ×10⁷ /M; Kb (microtubule (Bos taurus) [29]): 2.5 ×10⁷ /M
CC(=O)O[C@@]12CO[C@@H]1C[C@H](O)[C@@]1(C)C(=O)[C@H](O)C3=C(C)[C@@H](OC(=O)[C@H](O)[C@@H](NC(=O)OC(C)(C)C)c4ccccc4)C[C@@](O)([C@@H](OC(=O)c4ccccc4)[C@H]21)C3(C)C [DOCETAXEL]		290													2.4						
CCC(=O)O[C@H]1C(=O)[C@@]2(C)[C@H]([C@H](OC(=O)c3cccc(OC)c3)[C@]3(O)C[C@H](OC(=O)[C@H](O)[C@H](C=C(C)C)NC(=O)OC(C)(C)C)C(C)=C1C3(C)C)[C@]1(OC(C)=O)CO[C@@H]1C[C@@H]2O	3.4	10.5		0.33	5.7	4.8		3.3	2.9		4.9	4		Active	0.6						Activity (A2780 [20]): Active; Activity (A2780 [21]): Active; Activity [22]: Active; Activity [23]: Active; Activity (A549 [24]): Active; Activity (A549 [25]): Active; Kb (microtubule (Bos taurus) [30]): 731 ×10⁷ /M; Kb (microtubule (Bos taurus) [31]): 545 ×10⁷ /M; Kb (microtubule (Bos taurus) [32]): 478 ×10⁷ /M; Kb (microtubule (Bos taurus) [33]): 318 ×10⁷ /M
CC(=O)O[C@H]1C(=O)[C@@]2(C)[C@H]([C@H](OC(=O)c3ccccc3)[C@]3(O)C[C@H](OC(=O)[C@H](O)[C@@H](NC(=O)c4ccccc4)c4ccccc4)C(C)=C1C3(C)C)[C@]1(OC(C)=O)CO[C@@H]1C[C@@H]2O [PACLITAXEL]	0.4	1240			0.7			3.9	81.4		32.8	4.2			4.2						Activity (A549 [34]): Active
